From ChEMBL document CHEMBL1140605, “Ester-based precursors to increase the bioavailability of quercetin” (J Med Chem, 2007)

Columns and labels:
[1] = Permeability from apical to basolateral side of dog MDCK2 cell monolayer assessed as intact drug level in basolateral compartment after 6 hrs; format: ADME, cell-based, Canis lupus familiaris; conditions: mdck-ii
Procedure, shortened: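 MDCK-2 monolayers were grown in DMEM with 10% FBS, seeded at 5 × 10⁵ cells/cm² on 24-mm Transwell inserts, and used at TER 100-300 Ω·cm² (10-20 days). Apical dosing was formally 30-50 µM compound in HBSS with 0.1% DMSO. After 6 h, basolateral solution was analysed by HPLC-UV at 300/370 nm and quantified against standard curves (quantification limit 0.2 µM).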

[2] = Solubility in Hanks balanced salt solution at 1 mg after 24 hrs; format: physicochemical
[3] = Chemical stability assessed as half life of hydrolysis; format: physicochemical
Procedure, shortened: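 UV-vis spectra (190-500 nm) followed in PBS (20 mM, pH 7.0, ionic strength 0.1 M with KCl)/CH₃CN 1:1 at 25 °C. The reaction was started by adding substrate freshly dissolved in acetonitrile, to a final (3-8) × 10^-5 M. Observed first- and second-step hydrolysis rate constants came from fitting the spectral data to a kinetic equation, and half-life was derived from them.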

[4] = Permeability from apical to basolateral side of dog MDCK1 cell monolayer assessed as intact drug level in basolateral compartment after 6 hrs; format: ADME, cell-based, Canis lupus familiaris; conditions: mdck1, 6 h
Procedure, shortened: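 MDCK-1 cells in DMEM with 10% FBS were seeded at 3 × 10⁵ cells/cm² on 24-mm Transwell inserts and used at TER ~10-15 kΩ·cm² (10-20 days). Compound was applied apically at formally 30-50 µM in HBSS with 0.1% DMSO. Basolateral fluid was taken at 6 h and quantified by HPLC-UV (300/370 nm) against standard curves; quantification limit 0.2 µM.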

Caco-2 = assay: Permeability from apical to basolateral side of human Caco-2 cell monolayer assessed as intact drug level in basolateral compartment after 6 hrs; format: ADME, cell-based; conditions: caco-2, 6 h
Procedure, shortened: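 Caco-2 cells were cultured in DMEM with 10% FBS, seeded at 3 × 10⁵ cells/cm² on 24-mm Transwell inserts, and tested at TER 1.5-2 kΩ·cm² (10-20 days). Compound at formally 30-50 µM in HBSS with 0.1% DMSO was placed apically. Basolateral content at 6 h was measured by HPLC-UV (300/370 nm) against standard curves; quantification limit 0.2 µM.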

Row | solubility at 24 h [2] [µM] | SMILES | further results
1 | 1.1 | CC(=O)Oc1cc(OC(C)=O)c2c(=O)c(OC(C)=O)c(-c3ccc(OC(C)=O)c(OC(C)=O)c3)oc2c1 | Activity [1]: 0.5%
2 |  | CC(C)(C)OC(=O)NCCCC(=O)Oc1cc(-c2oc3cc(O)cc(O)c3c(=O)c2O)ccc1O | t1/2 [3]: 2.08 h
3 | 12 | CC(=O)Oc1cc(OC(C)=O)c2c(=O)c(OC(C)=O)c(-c3ccc(OC(C)=O)c(OC(=O)[C@@H](C)NC(=O)OC(C)(C)C)c3)oc2c1 | 
4 | 2.5 | CC(=O)Oc1cc(OC(C)=O)c2c(=O)c(OC(C)=O)c(-c3ccc(OC(C)=O)c(OC(=O)CCCNC(=O)OC(C)(C)C)c3)oc2c1 | 
5 |  | CC(C)(C)OC(=O)NCCCCCC(=O)Oc1cc(-c2oc3cc(O)cc(O)c3c(=O)c2O)ccc1O | t1/2 [3]: 3.67 h
6 | 3.9 | CC(=O)Oc1cc(OC(C)=O)c2c(=O)c(OC(C)=O)c(-c3ccc(OC(C)=O)c(OC(=O)CCCCCNC(=O)OC(C)(C)C)c3)oc2c1 | 
7 | 1 | CC(=O)Oc1cc(OC(C)=O)c2c(=O)c(OC(C)=O)c(-c3ccc(OC(C)=O)c(OC(=O)c4ccc(N)cc4)c3)oc2c1 | 
8 | 0.4 | CC(=O)Oc1cc(OC(C)=O)c2c(=O)c(OC(C)=O)c(-c3ccc(OC(C)=O)c(OC(=O)c4ccc(NC(=O)OC(C)(C)C)cc4)c3)oc2c1 | 
9 |  | CC(C)(C)OC(=O)N[C@H]1CC[C@@H](C(=O)Oc2cc(-c3oc4cc(O)cc(O)c4c(=O)c3O)ccc2O)CC1 | t1/2 [3]: 3.31 h
10 | 0.4 | CC(C)(C)OC(=O)Nc1ccc(C(=O)Oc2cc(-c3oc4cc(O)cc(O)c4c(=O)c3O)ccc2O)cc1 | 
11 | 0.8 | CC(=O)Oc1cc(OC(C)=O)c2c(=O)c(OC(C)=O)c(-c3ccc(OC(C)=O)c(OC(=O)[C@H]4CC[C@@H](NC(=O)OC(C)(C)C)CC4)c3)oc2c1 | 
12 | 1.5 | Nc1ccc(C(=O)Oc2cc(-c3oc4cc(O)cc(O)c4c(=O)c3O)ccc2O)cc1 | 

Row | SMILES | solubility at 24 h [2] [µM] | further results
13 | O=c1c(O)c(-c2ccc(O)c(O)c2)oc2cc(O)cc(O)c12 [QUERCETIN] | 2.3 | Activity [1]: 2.7%; Activity [4]: 0.9%; Activity (Caco-2): 1%
